Assay results reported in ChEMBL document CHEMBL1127484, “5-Aryl-3-(alkylthio)-4H-1,2,4-triazoles as selective antagonists of strychnine-induced convulsions and potential antispastic agents” (J Med Chem, 1994).

Key:
Mus musculus [1] = assay: Effective dose required for antagonist activity against pentylenetetrazole-induced seizures in mice when administered intraperitoneally; type: functional; settings: ip
Procedure, shortened: (§1)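 CD-1 male mice (18–26 g), groups of 5 or 10, housed individually, dosed ip in distilled H2O or H2O/Tween 80. Convulsant given 30 min later. Strychnine sulfate 2.7 mg/kg ip: protection = no tonic extension >15 min. MES 50 mA, 0.2 s, corneal: no tonic hind-limb extension. PTZ 60 mg/kg iv: no clonic seizures for 2 min. MPA 100 mg/kg iv: no seizures for 5 min. ED50 by quantal analysis from ≥4 doses, ≥10 mice each.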

Mus musculus [2] = assay: Effective dose required for antagonist activity against 3-mercaptopropionic-acid induced seizures in mice when administered intraperitoneally; type: functional; settings: ip; procedure, shortened: as §1
[3] = Dose encompassing the 50% lethal effect was recorded when administered intraperitoneally in mice; type: ADME, organism-based; settings: mouse, in vivo, ip
Procedure, shortened: (§2)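 Deaths were recorded over the 7 days after dosing. The estimated LD50 was taken as the dose range spanning 50% lethality.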

Mus musculus [4] = assay: Effective dose required for antagonist activity against strychnine induced seizures in mice when administered intraperitoneally; type: functional; settings: ip; procedure, shortened: as §1
Mus musculus [5] = assay: Effective dose required for antagonist activity against maximal electroshock induced seizures in mice when administered intraperitoneally; type: functional; settings: ip; procedure, shortened: as §1
[6] = Dose encompassing the 50% lethal effect was recorded when administered intraperitoneally in mice; Range is 400-800; type: ADME, organism-based; settings: mouse, in vivo, ip; procedure, shortened: as §2
[7] = Dose encompassing the 50% lethal effect was recorded when administered intraperitoneally in mice; 400-800; type: ADME, organism-based; settings: mouse, in vivo, ip; procedure, shortened: as §2
Mus musculus [8] = assay: Effective dose required for antagonist activity against pentylenetetrazole-induced seizures in mice when administered intraperitoneally; 100-200; type: functional; settings: ip; procedure, shortened: as §1
Mus musculus [9] = assay: Effective dose required for antagonist activity against maximal electroshock induced seizures in mice when administered intraperitoneally; Range is 100-200; type: functional; settings: ip; procedure, shortened: as §1
Mus musculus [10] = assay: Effective dose required for antagonist activity against pentylenetetrazole-induced seizures in mice when administered intraperitoneally; Range is 50-100; type: functional; settings: ip; procedure, shortened: as §1
Mus musculus [11] = assay: Effective dose required for antagonist activity against pentylenetetrazole-induced seizures in mice when administered intraperitoneally; Range is 100-200; type: functional; settings: ip; procedure, shortened: as §1
Mus musculus [12] = assay: Effective dose required for antagonist activity against 3-mercaptopropionic-acid-induced seizures in mice when administered intraperitoneally; Range is 100-200; type: functional; settings: ip; procedure, shortened: as §1
Mus musculus [13] = assay: Effective dose required for antagonist activity against pentylenetetrazole-induced seizures in mice when administered intraperitoneally; Range is 25-50; type: functional; settings: ip; procedure, shortened: as §1
Mus musculus [14] = assay: Effective dose required for antagonist activity against strychnine induced seizures in mice when administered intraperitoneally; Range is 50-100; type: functional; settings: ip; procedure, shortened: as §1

SMILES | ED50 (Mus musculus [1]) | ED50 (Mus musculus [2]) | LD50 [3] | ED50 (Mus musculus [4]) | ED50 (Mus musculus [5]) | also measured
Cn1c(-c2cccc3ccccc23)nnc1[S+](C)[O-] (stereo unspecified) | > 200 mg/kg | > 200 mg/kg | > 800 mg/kg | > 200 mg/kg | > 200 mg/kg | 
Cn1c(-c2cccs2)nnc1S(C)(=O)=O | > 200 mg/kg | > 200 mg/kg | > 800 mg/kg | > 200 mg/kg | > 200 mg/kg | 
Cn1c(-c2cccc(F)c2)nnc1S(C)(=O)=O | > 200 mg/kg | > 200 mg/kg | > 800 mg/kg | 12.1 mg/kg | > 200 mg/kg | 
O=C1NC(=O)C(c2ccccc2)(c2ccccc2)N1 [PHENYTOIN] | > 32 mg/kg | 89 mg/kg |  | > 200 mg/kg | 25.9 mg/kg | 
Cn1nc(-c2cccc(F)c2)nc1S(C)(=O)=O | > 100 mg/kg | > 100 mg/kg |  | > 100 mg/kg | > 100 mg/kg | LD50 [6]: 800 mg/kg
Cn1c(-c2cccc3ccccc23)nnc1S(C)(=O)=O | > 200 mg/kg | > 200 mg/kg | > 800 mg/kg | > 200 mg/kg | > 200 mg/kg | 
Cn1c(-c2ccccc2F)nnc1[S+](C)[O-] (stereo unspecified) | 57.9 mg/kg | > 200 mg/kg | > 800 mg/kg | 20 mg/kg | > 200 mg/kg | 
Cn1nc(S(C)(=O)=O)nc1-c1ccccc1 | > 200 mg/kg | > 200 mg/kg | > 800 mg/kg | > 200 mg/kg | > 200 mg/kg | 
CSc1nnc(-c2cccc(F)c2)n1C | > 200 mg/kg | > 200 mg/kg | > 800 mg/kg | 13.8 mg/kg | > 200 mg/kg | 
CN1C(=O)CN=C(c2ccccc2)c2cc(Cl)ccc21 [DIAZEPAM] | 1.5 mg/kg | 0.9 mg/kg |  | 40.6 mg/kg | 14.8 mg/kg | 
Cc1ccc(-c2nnc(S(C)(=O)=O)n2C)cc1 | > 200 mg/kg | > 200 mg/kg | > 800 mg/kg | > 200 mg/kg | > 200 mg/kg | 
CCSc1nnc(-c2ccccc2)n1C |  | > 200 mg/kg |  | > 200 mg/kg | > 200 mg/kg | LD50 [7]: 800 mg/kg; ED50 (Mus musculus [8]): 200 mg/kg
Cn1nc(-c2ccccc2)nc1S(C)(=O)=O | > 200 mg/kg | > 200 mg/kg | > 800 mg/kg | > 200 mg/kg | > 200 mg/kg | 
CSc1nnc(-c2cccc3ccccc23)n1C | > 200 mg/kg | > 200 mg/kg | > 800 mg/kg | > 200 mg/kg | > 200 mg/kg | 
CCSc1nnc(-c2ccccc2F)n1C |  | > 200 mg/kg |  |  |  | ED50 (Mus musculus [9]): 200 mg/kg; LD50 [6]: 800 mg/kg; ED50 (Mus musculus [10]): 100 mg/kg
COc1ccc(-c2nnc(S(C)(=O)=O)n2C)cc1 | > 200 mg/kg | > 200 mg/kg | > 800 mg/kg | > 200 mg/kg | > 200 mg/kg | 
CSc1nnc(-c2ccccc2F)n1C | 61.3 mg/kg |  |  | 8.8 mg/kg | > 200 mg/kg | LD50 [6]: 800 mg/kg
CSc1nc(-c2ccccc2)n(C)n1 | > 100 mg/kg | > 100 mg/kg | > 800 mg/kg | > 100 mg/kg | > 100 mg/kg | 
CC[S+]([O-])c1nnc(-c2ccccc2)n1C (stereo unspecified) |  | > 200 mg/kg | > 800 mg/kg |  | > 200 mg/kg | ED50 (Mus musculus [11]): 200 mg/kg
CSc1nnc(-c2ccccc2Cl)n1C | > 50 mg/kg | > 50 mg/kg |  | > 50 mg/kg | > 50 mg/kg | LD50 [6]: 800 mg/kg

SMILES | ED50 (Mus musculus [1]) | ED50 (Mus musculus [2]) | LD50 [3] | ED50 (Mus musculus [4]) | ED50 (Mus musculus [5]) | also measured
CCS(=O)(=O)c1nnc(-c2ccccc2)n1C |  |  | > 800 mg/kg |  | > 200 mg/kg | ED50 (Mus musculus [12]): 200 mg/kg; ED50 (Mus musculus [10]): 100 mg/kg
Cn1nc([S+](C)[O-])nc1-c1ccccc1 (stereo unspecified) | > 200 mg/kg | > 200 mg/kg | > 800 mg/kg | > 200 mg/kg | > 200 mg/kg | 
Cn1nc(-c2ccc(Cl)cc2)nc1S(C)(=O)=O | > 200 mg/kg | > 200 mg/kg | > 800 mg/kg | > 200 mg/kg | > 200 mg/kg | 
CCn1c(SC)nnc1-c1ccccc1F |  |  | > 800 mg/kg | 75 mg/kg |  | ED50 (Mus musculus [12]): 200 mg/kg; ED50 (Mus musculus [9]): 200 mg/kg; ED50 (Mus musculus [13]): 50 mg/kg
CSc1nc(-c2ccc(Cl)cc2)nn1C |  | > 200 mg/kg | > 800 mg/kg | > 200 mg/kg | > 200 mg/kg | ED50 (Mus musculus [10]): 100 mg/kg
CSc1nc(-c2ccccc2)nn1C |  | > 200 mg/kg | > 800 mg/kg | > 200 mg/kg |  | ED50 (Mus musculus [9]): 200 mg/kg; ED50 (Mus musculus [10]): 100 mg/kg
CSc1nnc(-c2ccc(F)cc2)n1C | > 200 mg/kg | > 200 mg/kg | > 800 mg/kg | 33.4 mg/kg | > 200 mg/kg | 
CSc1n[nH]c(-c2ccc(F)cc2)n1 | > 200 mg/kg | > 200 mg/kg | > 800 mg/kg | > 200 mg/kg | > 200 mg/kg | 
Cc1ccc(-c2nnc([S+](C)[O-])n2C)cc1 (stereo unspecified) | > 200 mg/kg | > 200 mg/kg | > 800 mg/kg |  | > 200 mg/kg | ED50 (Mus musculus [14]): 100 mg/kg
CC[S+]([O-])c1nnc(-c2ccccc2F)n1C (stereo unspecified) | > 200 mg/kg | > 200 mg/kg | > 800 mg/kg | 32.7 mg/kg |  | ED50 (Mus musculus [9]): 200 mg/kg
CSc1nnc(-c2ccc(Cl)cc2)n1C | > 200 mg/kg |  | > 800 mg/kg | 28.1 mg/kg | > 200 mg/kg | 
Cn1c(-c2ccccc2)nnc1[S+](C)[O-] (stereo unspecified) | > 100 mg/kg | > 100 mg/kg |  | 18.6 mg/kg | > 100 mg/kg | LD50 [6]: 800 mg/kg
CCS(=O)(=O)c1nnc(-c2ccccc2F)n1C |  | > 200 mg/kg | > 800 mg/kg | 85.8 mg/kg | > 200 mg/kg | ED50 (Mus musculus [11]): 200 mg/kg
Cn1c(-c2ccccc2F)nnc1S(C)(=O)=O | > 100 mg/kg | > 100 mg/kg | > 800 mg/kg | 17.6 mg/kg | > 100 mg/kg | 
CSc1nnc(-c2cccs2)n1C | > 100 mg/kg | > 100 mg/kg |  | 34.1 mg/kg | > 100 mg/kg | LD50 [6]: 800 mg/kg
COc1ccc(-c2nnc(SC)n2C)cc1 | > 100 mg/kg | > 100 mg/kg |  | > 100 mg/kg | > 100 mg/kg | LD50 [6]: 800 mg/kg
CSc1nnc(-c2ccc(C)cc2)n1C | > 100 mg/kg | > 100 mg/kg |  |  | > 100 mg/kg | ED50 (Mus musculus [14]): 100 mg/kg; LD50 [6]: 800 mg/kg
COc1ccc(-c2nnc([S+](C)[O-])n2C)cc1 (stereo unspecified) | > 100 mg/kg | > 100 mg/kg |  |  | > 100 mg/kg | ED50 (Mus musculus [14]): 100 mg/kg; LD50 [6]: 800 mg/kg
CCCC(CCC)C(=O)O [VALPROIC ACID] |  |  |  | > 200 mg/kg | > 200 mg/kg | ED50 (Mus musculus [11]): 200 mg/kg
